Measurements as given in ChEMBL document CHEMBL1123468, “Synthesis and antiviral activity of (E)-5-(2-bromovinyl)uracil and (E)-5-(2-bromovinyl)uridine” (1986).

Assays:
BSC-1 = experiment: The compound was tested for its antiviral activity against HSV-1 (KOS) virus in BS-C-1A cell line; format: functional, Cercopithecidae; details: Chlorocebus aethiops
How it was run: (§1)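 Virus-induced cytopathogenicity in cell culture, scored microscopically. The value is the minimum concentration that cuts viral cytopathogenicity by 50%. Normal cell morphology was also checked microscopically at up to 400 μg/mL.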

E6SM [1] = experiment: The compound was tested for its antiviral activity against HSV-1 (KOS) virus in E6SM cell line; format: functional; details: Homo sapiens; how it was run: as §1
E6SM [2] = experiment: The concentration required to reduce the cytopathogenicity of HSV-1 (KOS) in E6SM cell culture by 50% in presence of 100 ug/mL dThd; format: functional; details: Homo sapiens
How it was run: (§2)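 E6SM cells infected with HSV-1 (KOS), with dThd added to the culture medium at the stated concentration. The value is the minimum concentration that reduces viral cytopathogenicity by 50%.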

E6SM [3] = experiment: The concentration required to reduce the cytopathogenicity of HSV-1 (KOS) in E6SM cell culture by 50% in presence of 100 ug/mL concentrations of 6-aminothymine; format: functional; details: Homo sapiens
How it was run: (§3)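 E6SM cells infected with HSV-1 (KOS), with 6-aminothymine or benzylacyclouridine added to the medium at the stated concentration. The value is the minimum concentration that reduces viral cytopathogenicity by 50%.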

E6SM [4] = experiment: The compound was tested for its antiviral activity against HSV-1 (F) virus in E6SM cell culture; format: functional; details: Homo sapiens; how it was run: as §1
E6SM [5] = experiment: The concentration required to reduce the cytopathogenicity of HSV-1 (KOS) in E6SM cell culture by 50% in presence of 50 ug/mL concentrations of benzylacyclouridine; format: functional; details: Homo sapiens
How it was run: (§4)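 E6SM cultures were infected with HSV-1 strain KOS. 6-Aminothymine or benzylacyclouridine was present in the medium together with the test compound. The value is the minimum concentration giving 50% reduction of viral cytopathogenicity, scored by the earlier-described cytopathogenicity inhibition procedure.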

E6SM [6] = experiment: The compound was tested for its antiviral activity against HSV-1 (KOS) virus in E6SM cell culture; format: functional; details: Homo sapiens; how it was run: as §1
E6SM [7] = experiment: The compound was tested for its antiviral activity against HSV-1 (McIntyre) virus in E6SM cell culture; format: functional; details: Homo sapiens; how it was run: as §1
E6SM [8] = experiment: The compound was tested for its antiviral activity against HSV-2 (196) virus in E6SM cell culture; format: functional; details: Homo sapiens; how it was run: as §1
E6SM [9] = experiment: The compound was tested for its antiviral activity against HSV-2 (Lyons) virus in E6SM cell culture; format: functional; details: Homo sapiens; how it was run: as §1
E6SM [10] = experiment: The compound was tested for its antiviral activity against TK-HSV-1 (B2006) virus in E6SM cell culture; format: functional; details: Homo sapiens; how it was run: as §1
E6SM [11] = experiment: The compound was tested for its antiviral activity against vaccinia virus in E6SM cell culture; format: functional; details: Homo sapiens; how it was run: as §1
E6SM [12] = experiment: The compound was tested for its antiviral activity against vesicular stomatitis virus in E6SM cell culture; format: functional; details: Homo sapiens; how it was run: as §1
E6SM [13] = experiment: The concentration required to reduce the cytopathogenicity of HSV-1 (KOS) in E6SM cell culture by 50% in absence of dThd; format: functional; details: Homo sapiens; how it was run: as §2
E6SM [14] = experiment: The concentration required to reduce the cytopathogenicity of HSV-1 (KOS) in E6SM cell culture by 50% in presence of 1 ug/mL dThd; format: functional; details: Homo sapiens; how it was run: as §2
E6SM [15] = experiment: The concentration required to reduce the cytopathogenicity of HSV-1 (KOS) in E6SM cell culture by 50% in presence of 10 ug/mL dThd; format: functional; details: Homo sapiens; how it was run: as §2
E6SM [16] = experiment: The concentration required to reduce the cytopathogenicity of HSV-1 (KOS) in E6SM cell culture by 50% in presence of 10 ug/mL concentrations of benzylacyclouridine; format: functional; details: Homo sapiens; how it was run: as §3
E6SM [17] = experiment: The concentration required to reduce the cytopathogenicity of HSV-1 (KOS) in E6SM cell culture by 50% in presence of 20 ug/m concentrations of 6-aminothymine; format: functional; details: Homo sapiens; how it was run: as §3
E6SM [18] = experiment: The concentration required to reduce the cytopathogenicity of HSV-1 (KOS) in E6SM cell culture by 50% in presence of 3 ug/mL dThd; format: functional; details: Homo sapiens; how it was run: as §2
E6SM [19] = experiment: The concentration required to reduce the cytopathogenicity of HSV-1 (KOS) in E6SM cell culture by 50% in presence of 30 ug/mL dThd; format: functional; details: Homo sapiens
How it was run: (§5)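 Thymidine (dThd) was added to the E6SM culture medium alongside the test compound, and cells were infected with HSV-1 strain KOS. The endpoint is the minimum inhibitory concentration that reduces viral cytopathogenicity by 50%. The cytopathogenicity inhibition procedure follows the earlier-described method.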

E6SM [20] = experiment: The concentration required to reduce the cytopathogenicity of HSV-1 (KOS) in E6SM cell culture by 50% in presence of 300 ug/mL dThd; format: functional; details: Homo sapiens; how it was run: as §5
E6SM [21] = experiment: The concentration required to reduce the cytopathogenicity of HSV-1 (KOS) in E6SM cell culture by 50% in presence of 4 ug/m concentrations of 6-aminothymine; format: functional; details: Homo sapiens; how it was run: as §4
E6SM [22] = experiment: The concentration required to reduce the cytopathogenicity of HSV-1 (KOS) in E6SM cell culture by 50% in presence of absence of concentrations of 6-aminothymine; format: functional; details: Homo sapiens
E1 SM = experiment: The compound was tested for its antiviral activity against HSV-1 (KOS) virus in E1SM cell line; format: functional, Homo sapiens; how it was run: as §1
E6SM [23] = experiment: The concentration required to reduce the cytopathogenicity of HSV-1 (KOS) in E6SM cell culture by 50% in presence of absence of concentrations of benzylacyclouridine; format: functional; details: Homo sapiens
HeLa [24] = experiment: The concentration required to reduce the cytopathogenicity of HSV-1 (KOS) in HeLa cell culture by 50% in presence of 4 ug/m concentrations of 6-aminothymine; format: functional; details: Homo sapiens
HeLa [25] = experiment: The concentration required to reduce the cytopathogenicity of HSV-1 (KOS) in HeLa cell culture by 50% in presence of absence concentrations of 6-aminothymine; format: functional; details: Homo sapiens
HeLa [26] = experiment: The concentration required to reduce the cytopathogenicity of HSV-1 (KOS) in HeLa cell culture by 50% in presence of 100 ug/m concentrations of 6-aminothymine; format: functional; details: Homo sapiens
HeLa [27] = experiment: The concentration required to reduce the cytopathogenicity of HSV-1 (KOS) in HeLa cell culture by 50% in presence of 20 ug/m concentrations of 6-aminothymine; format: functional; details: Homo sapiens
HEp-2 = experiment: The compound was tested for its antiviral activity against HSV-1 (KOS) virus in HEp-2M cell line; format: functional; details: Homo sapiens; how it was run: as §1
HSF (VGS) = experiment: The compound was tested for its antiviral activity against HSV-1 (KOS) virus in HSF (VGS) cell line; format: functional; details: Homo sapiens; how it was run: as §1
M21 = experiment: The compound was tested for its antiviral activity against HSV-1 (KOS) virus in M-21 (GM137) cell line,; format: functional; details: Homo sapiens; how it was run: as §1
Mo = experiment: The compound was tested for its antiviral activity against HSV-1 (KOS) virus in MO cell line; format: functional; details: Homo sapiens; how it was run: as §1
PRK = experiment: The compound was tested for its antiviral activity against HSV-1 (KOS) virus in PRK cell line; format: functional; details: Oryctolagus cuniculus
How it was run: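 Primary rabbit kidney cells infected with HSV-1 (KOS). The value is the minimum concentration that cuts viral cytopathogenicity by 50%. Cytotoxicity was judged as microscopically detectable alteration of cell morphology at up to 400 μg/mL.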

[28] = The concentration required to reduce the cytopathogenicity of HSV-1 (KOS) in PRK cell culture absence concentrations of 6-aminothymine; format: functional; details: Oryctolagus cuniculus
[29] = The concentration required to reduce the cytopathogenicity of HSV-1 (KOS) in PRK cell culture by 50% in presence of 100 ug/mL concentrations of 6-aminothymine; format: functional; details: Oryctolagus cuniculus
How it was run: (§6)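 The cells were primary rabbit kidney (PRK) cultures infected with HSV-1 strain KOS, with 6-aminothymine co-present in the medium. The value is the minimum inhibitory concentration that reduces viral cytopathogenicity by 50%, using the previously described cytopathogenicity inhibition method.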

[30] = The concentration required to reduce the cytopathogenicity of HSV-1 (KOS) in PRK cell culture by 50% in presence of 20 ug/mL concentrations of 6-aminothymine; format: functional; details: Oryctolagus cuniculus; how it was run: as §6
[31] = The concentration required to reduce the cytopathogenicity of HSV-1 (KOS) in PRK cell culture by 50% in presence of 40 ug/mL concentrations of 6-aminothymine; format: functional; details: Oryctolagus cuniculus; how it was run: as §6
T-21 (LR) = experiment: The compound was tested for its antiviral activity against HSV-1 (KOS) virus in T-21 (LR) cell line; format: functional; details: Homo sapiens; how it was run: as §1
Vero = experiment: The compound was tested for its antiviral activity against HSV-1 (KOS) virus in vero cell line; format: functional; details: Chlorocebus sabaeus; how it was run: as §1
HeLa [32] = experiment: The compound was tested for its antiviral activity against HSV-1 (KOS) virus in HeLa cell line; format: functional; details: Homo sapiens; how it was run: as §1
E6SM [33] = experiment: The compound was tested for its antiviral activity against HSV-2 (G) virus in E6SM cell culture; format: functional; details: Homo sapiens; how it was run: as §1
BALB/3T3 = experiment: The compound was tested for its antiviral activity against HSV-1 (KOS) virus in BALB/3T3 cell line; details: Mus musculus

Measured: MIC50

O=c1[nH]c(=O)n([C@@H]2O[C@H](CO)[C@@H](O)[C@H]2O)cc1/C=C/Br
1 mg/L: E1 SM | HeLa [26] | HSF (VGS)
7 mg/L: E6SM [4] | E6SM [13] | E6SM [14] | PRK
70 mg/L: E6SM [15]
10 mg/L: E6SM [5] | [28] | [29] | [30] | [31] | T-21 (LR)
0.4 mg/L: HeLa [24] | HeLa [27] | HeLa [32]
150 mg/L: HEp-2
0.2 mg/L: HeLa [25]
> 200 mg/L: E6SM [10]
4 mg/L: E6SM [1] | E6SM [3] | E6SM [6] | E6SM [16] | E6SM [18] | E6SM [22] | E6SM [23] | M21
2 mg/L: E6SM [7]
3 mg/L: E6SM [17] | E6SM [21]
> 400 mg/L: all other assays above
